# Data taken from ChEMBL document CHEMBL2034868, “Synthesis of methoxylated goniothalamin, aza-goniothalamin and γ-pyrones and their in vitro evaluation against human cancer cells” (Bioorg Med Chem, 2012).
# Tests used:
# MCF7 = assay: Growth inhibition of human MCF7 cells after 48 hrs by sulforhodamine B assay; format: functional
# Outline: (§1)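 Cells in 96-well plates were exposed for 48 h at 37 °C in 5% CO2 to compounds at 0.25, 2.5, 25 and […] in DMSO/RPMI. Doxorubicin was the positive control at […]. Cells were then fixed with 50% trichloroacetic acid and stained with sulforhodamine B, with protein read at 540 nm. TGI (the concentration where T = T0) was taken by non-linear regression of each cell line's concentration-response curve.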
# 786-0 = assay: Growth inhibition of human 786-0 cells after 48 hrs by sulforhodamine B assay; format: functional; outline: as §1
# [1] = Growth inhibition of human HaCaT cells after 48 hrs by sulforhodamine B assay; format: cell-based; outline: as §1
# [2] = Growth inhibition of human NCI/ADR cells after 48 hrs by sulforhodamine B assay; format: functional; outline: as §1
# OVCAR-3 = assay: Growth inhibition of human OVCAR3 cells after 48 hrs by sulforhodamine B assay; format: functional; outline: as §1
# NCI-H460 = assay: Growth inhibition of human NCI-H460 cells after 48 hrs by sulforhodamine B assay; format: functional; outline: as §1
# HT-29 = assay: Growth inhibition of human HT-29 cells after 48 hrs by sulforhodamine B assay; format: functional; outline: as §1
# U-251 = assay: Growth inhibition of human U251 cells after 48 hrs by sulforhodamine B assay; format: functional; outline: as §1
SMILES,GI (MCF7),GI (786-0),TGI at 48 h [1],GI [2],GI (OVCAR-3),GI (NCI-H460),GI (HT-29),GI (U-251)
COc1cc(OC)c(OC)cc1/C=C/C1CC=CC(=O)N1 (stereo unspecified),>864.1 µM,>864.1 µM,> 864 µM,>864.1 µM,>864.1 µM,>864.1 µM,>864.1 µM,>864.1 µM
COc1ccc(/C=C/C2CC=CC(=O)N2)c(OC)c1 (stereo unspecified),>964.1 µM,>964.1 µM,> 964 µM,>964.1 µM,>964.1 µM,>964.1 µM,>964.1 µM,>964.1 µM
COc1ccc(C2CC(=O)C(I)=CO2)cc1 (stereo unspecified),43.2 µM,27 µM,53.3 µM,39.7 µM,38.2 µM,74.6 µM,24.4 µM,24.4 µM
O=C1C=COC(/C=C/c2ccccc2)C1 (stereo unspecified),152.6 µM,138.2 µM,126 µM,105.3 µM,58.2 µM,82.4 µM,123.6 µM,121.8 µM
O=C1C=COC(/C=C/c2ccc(C(F)(F)F)cc2)C1 (stereo unspecified),41.2 µM,39.6 µM,123 µM,51.6 µM,58.2 µM,95.6 µM,33.3 µM,38.6 µM
O=C1C=CCC(/C=C/c2ccccc2C(F)(F)F)N1 (stereo unspecified),120.2 µM,123.4 µM,249 µM,40.6 µM,329.3 µM,194.7 µM,195.4 µM,69.9 µM
COc1ccc(C2CC(=O)C(Br)=CO2)cc1 (stereo unspecified),42.2 µM,33.4 µM,164 µM,52.9 µM,113.5 µM,117.7 µM,69 µM,46.4 µM
O=C1C=CCC(/C=C/c2ccc(C(F)(F)F)cc2)O1 (racemic),51 µM,44.5 µM,69.7 µM,54.8 µM,167.2 µM,476.9 µM,36.2 µM,36.8 µM
COc1ccc(-c2cc(=O)cco2)cc1,>1236.3 µM,>1236.3 µM,> 1240 µM,>1236.3 µM,>1236.3 µM,>1236.3 µM,>1236.3 µM,>1236.3 µM
O=C1C=CCC(/C=C/c2ccccc2)N1 (stereo unspecified),607.4 µM,>1254.8 µM,> 1250 µM,966.6 µM,>1254.8 µM,928.5 µM,1195.8 µM,797.6 µM
COc1ccc(/C=C/C2CC=CC(=O)N2)cc1 (stereo unspecified),>1090.4 µM,>1090.4 µM,> 1090 µM,841.7 µM,786.8 µM,>1090.4 µM,>1090.4 µM,981.3 µM
O=C1C=COC(/C=C/c2ccc3c(c2)OCO3)C1 (stereo unspecified),81.4 µM,104.1 µM,145 µM,186.8 µM,101.7 µM,147.4 µM,126.9 µM,77 µM
O=C1C=CCC(/C=C/c2ccc(C(F)(F)F)cc2)N1 (stereo unspecified),149.5 µM,127.8 µM,174 µM,71.8 µM,126 µM,150.4 µM,139.2 µM,130.3 µM
COc1ccc(/C=C/c2cc(=O)cco2)cc1OC,953.6 µM,635.4 µM,690 µM,407.9 µM,540.2 µM,545.5 µM,806.7 µM,338.9 µM
COc1ccc(/C=C/C2CC(=O)C=CO2)cc1OC (stereo unspecified),130.2 µM,145.1 µM,134 µM,145.8 µM,74.3 µM,89.6 µM,123.2 µM,86.9 µM
O=C1C=CCC(/C=C/c2ccccc2C(F)(F)F)O1 (racemic),50.4 µM,52.3 µM,82.7 µM,75.5 µM,295.6 µM,241.5 µM,71.7 µM,43.4 µM

SMILES,GI (MCF7),GI (786-0),TGI at 48 h [1],GI [2],GI (OVCAR-3),GI (NCI-H460),GI (HT-29),GI (U-251)
COc1ccc(/C=C/C2CC=CC(=O)O2)cc1OC (racemic),7.8 µM,10.9 µM,63 µM,11.6 µM,16.8 µM,14.6 µM,17.2 µM,23.9 µM
COc1cc(/C=C/C2CC=CC(=O)O2)cc(OC)c1 (racemic),9.5 µM,10.6 µM,8.8 µM,8.9 µM,19.1 µM,9 µM,8.2 µM,8.1 µM
COc1ccc(/C=C/C2CC=CC(=O)N2)cc1OC (stereo unspecified),>964.1 µM,>964.1 µM,> 964 µM,>964.1 µM,>964.1 µM,>964.1 µM,>964.1 µM,>964.1 µM
COc1cc(OC)c(OC)cc1/C=C/C1CC=CC(=O)O1 (racemic),3.8 µM,6 µM,46.9 µM,9.4 µM,7.2 µM,9.8 µM,15.9 µM,11.5 µM
COc1ccc(C2CC(=O)C=CO2)cc1 (stereo unspecified),172.9 µM,197 µM,264 µM,419.6 µM,248.6 µM,192.8 µM,203.4 µM,226.1 µM
COc1cc(/C=C/C2CC=CC(=O)N2)cc(OC)c1OC (stereo unspecified),>864.1 µM,>864.1 µM,> 864 µM,>864.1 µM,>864.1 µM,>864.1 µM,>864.1 µM,>864.1 µM
COc1cc(/C=C/C2CC(=O)C=CO2)cc(OC)c1OC (stereo unspecified),149.4 µM,125 µM,155 µM,223.2 µM,85.4 µM,127.3 µM,134.5 µM,101.8 µM
COc1cc(/C=C/C2CC=CC(=O)O2)cc(OC)c1OC (racemic),15.3 µM,18.5 µM,21.6 µM,35.1 µM,44.9 µM,28.8 µM,18.8 µM,25.1 µM
COc1ccc(/C=C/C2CC=CC(=O)O2)c(OC)c1 (racemic),5.4 µM,4.1 µM,15.8 µM,8.8 µM,5.6 µM,6 µM,6.6 µM,4.6 µM
O=C1C=CC[C@H](/C=C/c2ccccc2)O1 [GONIOTHALAMIN],12.7 µM,14.8 µM,27.7 µM,8 µM,14.2 µM,13.6 µM,13.9 µM,13.7 µM
COc1cccc2c1C(=O)c1c(O)c3c(c(O)c1C2=O)C[C@@](O)(C(=O)CO)C[C@@H]3O[C@H]1C[C@H](N)[C@H](O)[C@H](C)O1 [DOXORUBICIN],3.7 µM,2.1 µM,0.8 µM,13.5 µM,6.3 µM,1.3 µM,13.9 µM,2.4 µM
COc1ccc(/C=C/c2cc(=O)cco2)cc1,395.9 µM,376.8 µM,710 µM,309.9 µM,327.9 µM,606.1 µM,379.2 µM,278.4 µM
O=c1ccoc(/C=C/c2ccccc2)c1,691.1 µM,409.9 µM,711 µM,514.2 µM,545.5 µM,508.5 µM,344.1 µM,285.4 µM
COc1cc(/C=C/C2CC=CC(=O)N2)cc(OC)c1 (stereo unspecified),146.4 µM,173.4 µM,212 µM,203.2 µM,232.1 µM,145.5 µM,196.6 µM,169.9 µM
COc1ccc(/C=C/C2CC=CC(=O)O2)cc1 (racemic),25.5 µM,21.6 µM,58.8 µM,17.3 µM,61.5 µM,28.3 µM,33.7 µM,20.6 µM
COc1ccc(/C=C/C2CC(=O)C=CO2)cc1 (stereo unspecified),155.5 µM,191.5 µM,144 µM,239.3 µM,87.4 µM,149.4 µM,203.9 µM,151.9 µM
